Data as given in ChEMBL document CHEMBL1629415, “Biological evaluation of donor-acceptor aminonaphthoquinones as antitumor agents” (Eur J Med Chem, 2010).
Converted amounts (≈) assume the structure as drawn. The source made the active and inactive calls. The calls are words filed in the database; no cut-off is given here.

Experiments:
DU-145 = test: Cytotoxicity against human DU145 cells after 48 hrs by MTT assay; assay type: functional, cell-based; conditions: DU-145, 48 h
In short: (§1)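 T24, DU145 and MCF7 grown in high-glucose DMEM with 10% fetal calf serum and penicillin/streptomycin. BALB/3T3 mouse fibroblasts grown in the same medium with 10% newborn calf serum. Cells seeded at 10 000/well for 24 h, then exposed 48 h at 37 C. MTT 0.5 mg/mL for 2 h, formazan dissolved in DMSO, read at 550 nm. EC50 is the concentration that lowers MTT reduction by 50% versus untreated control.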

BALB/3T3 = test: Cytotoxicity against mouse BALB/3T3 cells after 48 hrs by MTT assay; assay type: cell-based; conditions: BALB/3T3, 48 h; in short: as §1
[1] = Lipophilicity, log P of the compound; assay type: physicochemical; conditions: octanol/water
MCF7 = test: Cytotoxicity against human MCF7 cells after 48 hrs by MTT assay; assay type: functional, cell-based; conditions: MCF7, 48 h; in short: as §1
T-24 [2] = test: Cytotoxicity against human T24 cells after 48 hrs by MTT assay; assay type: functional, cell-based; conditions: T-24, 48 h; in short: as §1
T-24 [3] = test: Induction of apoptosis in human T24 cells assessed as increase of caspase-3-mediated DEVDase activity at 10 ug/ml after 24 hrs; assay type: functional
In short: (§2)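 T24 cells exposed 6 or 24 h at 37 C, washed twice in PBS, lysed and centrifuged. Supernatant incubated with DEVD-AFC substrate, cleavage followed kinetically at room temperature (ex 380 nm, em 500 nm). Activity given as U/mg protein, protein by Lowry method with BSA standard.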

T-24 [4] = test: Anticancer activity against human T24 cells assessed as decreased in intracellular ATP level at 100 ug/ml after 6 hrs by ATPlite assay; assay type: functional, cell-based
In short: (§3)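 T24 cells in high-glucose DMEM with 10% FCS were exposed 6 h at 37 C to compound over a 1–100 range, alongside untreated controls. Intracellular ATP was measured by ATPlite luminescence kit. Groups were compared by one-way ANOVA with Bonferroni test.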

T-24 [5] = test: Induction of apoptosis in human T24 cells assessed as increase of caspase-3-mediated DEVDase activity at 100 ug/ml after 6 hrs; assay type: functional; in short: as §2
T-24 [6] = test: Anticancer activity against human T24 cells assessed as decreased in intracellular ATP level after 6 hrs by ATPlite assay; assay type: functional, cell-based; in short: as §3
T-24 [7] = test: Induction of apoptosis in human T24 cells assessed as increase of caspase-3-mediated DEVDase activity at 10 ug/ml after 6 hrs; assay type: functional; in short: as §2
T-24 [8] = test: Induction of apoptosis in human T24 cells assessed as increase of caspase-3-mediated DEVDase activity at 1 ug/ml after 24 hrs; assay type: functional; in short: as §2
T-24 [9] = test: Induction of apoptosis in human T24 cells assessed as increase of caspase-3-mediated DEVDase activity at 1 ug/ml after 6 hrs; assay type: functional; in short: as §2
T-24 [10] = test: Induction of apoptosis in human T24 cells assessed as increase of caspase-3-mediated DEVDase activity at 100 ug/ml after 24 hrs; assay type: functional; in short: as §2
T-24 [11] = test: Anticancer activity against human T24 cells assessed as inhibition of cell proliferation at 10 ug/ml after 10 days using crystal violet staining by clonogenic assay; assay type: functional
In short: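 T24 cells (500) seeded at single-cell density and left to adhere overnight. Compound exposure 24 h, then washed with warm PBS and regrown 10 days in fresh medium. Colonies stained with crystal violet to score clonogenic survival.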

T-24 [12] = test: Induction of apoptosis in human T24 cells assessed as increase of caspase-3-mediated DEVDase activity at 5 ug/ml after 4 hrs; assay type: functional; conditions: in the assay text read “5 uM” for “5 ug/ml”
In short: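 Positive-control arm: T24 cells exposed to sanguinarine for 4 h. Lysate supernatant then assayed for DEVD-AFC cleavage kinetically at room temperature (ex 380/em 500 nm), expressed as U/mg protein.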

Row | SMILES | EC50 (DU-145) [µg/mL] | EC50 (BALB/3T3) [µg/mL] | logP ([1]; read-out: logP) | EC50 (MCF7) [µg/mL] | EC50 (T-24 [2]) [µg/mL] | logP [1] | Activity (T-24 [3]) [U/mg] | Activity (T-24 [4]) | Activity (T-24 [5]) [U/mg] | Activity (T-24 [6]) | Activity (T-24 [7]) [U/mg] | Activity (T-24 [8]) [U/mg] | Activity (T-24 [9]) [U/mg] | Activity (T-24 [10]) [U/mg] | inhibition at 10 µg/mL (T-24 [11]; T-24, 240 h) [%] | Activity (T-24 [12]) [U/mg] | Activity (T-24 [11])
1 | CN(C1=C(Cl)C(=O)c2ccccc2C1=O)c1ccccc1 | 6.7 (≈ 22.5 µM) | 0.8 (≈ 2.69 µM) | 2.38 | 1.2 (≈ 4.03 µM) | 6 (≈ 20.2 µM) |  |  |  |  |  |  |  |  |  |  |  | 
2 | O=C1C(Cl)=C(Nc2ccc(O)cc2)C(=O)c2ccccc21 | 1.9 (≈ 6.34 µM) | 0.6 (≈ 2 µM) | 1.2 | 2.8 (≈ 9.34 µM) | 0.6 (≈ 2 µM) |  |  |  |  |  |  |  |  |  |  |  | 
3 | CN(C1=CC(=O)c2ccccc2C1=O)c1ccccc1 | 20.9 (≈ 79.4 µM) | 43.3 (≈ 164 µM) | 2.34 | 7.8 (≈ 29.6 µM) | 8.4 (≈ 31.9 µM) |  |  |  |  |  |  |  |  |  |  |  | 
4 | COc1ccc(OC)c(NC2=CC(=O)c3ccccc3C2=O)c1 | 35.2 (≈ 114 µM) | 11.5 (≈ 37.2 µM) | 1.3 | 1.2 (≈ 3.88 µM) | 10.9 (≈ 35.2 µM) |  |  |  |  |  |  |  |  |  |  |  | 
5 | COc1ccc(NC2=C(Cl)C(=O)c3ccccc3C2=O)cc1 | > 1000 | 13.7 (≈ 43.7 µM) | 1.46 | > 1000 | 438 (≈ 1390 µM) |  |  |  |  |  |  |  |  |  |  |  | 
6 | O=C1C(Cl)=C(Nc2ccccc2)C(=O)c2ccccc21 | 66.8 (≈ 235 µM) | 9.1 (≈ 32.1 µM) |  | 6.3 (≈ 22.2 µM) | 14.8 (≈ 52.2 µM) | 1.59 |  |  |  |  |  |  |  |  |  |  | 
7 | Cc1ccccc1NC1=C(Cl)C(=O)c2ccccc2C1=O | 25.8 (≈ 86.7 µM) | 3.2 (≈ 10.7 µM) | 2.08 | 4.9 (≈ 16.5 µM) | 9.3 (≈ 31.2 µM) |  |  |  |  |  |  |  |  |  |  |  | 
8 | COc1ccc(NC2=CC(=O)c3ccccc3C2=O)cc1 | 7.6 (≈ 27.2 µM) | 35.7 (≈ 128 µM) | 1.43 | 3.7 (≈ 13.2 µM) | 8.1 (≈ 29 µM) |  | 4.5 | Active | 3.4 | Dose-dependent effect | 5 | 5 | 5.9 | 3.4 | 75 |  | 
9 | C[n+]1cc2c3c(ccc2c2ccc4cc5c(cc4c21)OCO5)OCO3 [SANGUINARIUM] |  |  |  |  |  |  |  |  |  |  |  |  |  |  |  | 639.2 | 
10 | Cc1ccccc1NC1=CC(=O)c2ccccc2C1=O | 7.7 (≈ 29.2 µM) | 6.2 (≈ 23.5 µM) | 2.04 | 0.8 (≈ 3.04 µM) | 7.7 (≈ 29.2 µM) |  |  |  |  |  |  |  |  |  |  |  | 
11 | O=C1C=C(Nc2ccc(O)cc2)C(=O)c2ccccc21 | 0.9 (≈ 3.39 µM) | 6 (≈ 22.6 µM) | 1.16 | 0.8 (≈ 3.02 µM) | 2.3 (≈ 8.67 µM) |  | 4.9 | Active | 3 | Dose-dependent effect | 2.7 | 5.1 | 6 | 4 |  |  | Active
12 | COc1ccc(OC)c(NC2=C(Cl)C(=O)c3ccccc3C2=O)c1 | 6 (≈ 17.5 µM) | 0.7 (≈ 2.04 µM) | 1.34 | 4.6 (≈ 13.4 µM) | 2.4 (≈ 6.98 µM) |  |  |  |  |  |  |  |  |  |  |  | 
13 | O=C1C=C(Nc2ccccc2)C(=O)c2ccccc21 | 4 (≈ 16 µM) | 0.2 (≈ 0.802 µM) | 1.55 | 2.6 (≈ 10.4 µM) | 1.2 (≈ 4.81 µM) |  |  |  |  |  |  |  |  |  |  |  | 
